MrgX1 antag: human MrgX1 receptor antagonism, primary screen | actives 1.3% (n = 310,000) | MRGX1-HEK293 calcium flux, Fluo-4, BAM8-22 antagonism; hits give low values | B-score at 10 µM;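 active = calcium-response B-score plate-corrected more than 3 library SD below zero, starting fluorescence within 5 deviations, no agonist response on first addition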;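 also: peak minus trough fluorescence over baseline after final BAM8-22 challenge near maximal dose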
MrgX1 ag: human MrgX1 receptor agonism, primary screen. Q96LB2. MrgX1-HEK293 cells, Fluo-4 calcium fluorescence, agonist mode; hits give high values. B-score at 10 µM. actives 0.44% (n = 310,000). AID 588627;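 active = calcium response B-score plate-corrected fluorescence ratio at least 3 library SD, with starting fluorescence B-score inside 5 SD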
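Test system: Stable human MrgX1 HEK293 cell line | Schedule: Overnight plating before 1 h dye loading | Read-out basis: Baseline-normalised fluorescence change ratio, B-scored | Detection: Kinetic calcium dye fluorescence, Fluo-4 NW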
MrgX1 allo act: allosterically activates human MrgX1 receptor signaling. Q96LB2. MrgX1-HEK293, Fluo-4 calcium flux, FDSS; hits give high values. B-score at 10 µM. actives 0.63% (n = 310,000). AID 588675;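 active = plate-corrected calcium response at least 3 library SD above typical, normal starting fluorescence, not activating the receptor alone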;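 also: compound read alongside a low EC10 to EC30 dose of BAM8-22 agonist; peak minus trough fluorescence over baseline measured at the second addition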
RGS4 block: inhibitors of human RGS4; P49798; actives 0.45% (n = 310,000); HEK293 M3R/RGS4 inducible, Fluo-4 calcium flux; hits give high values; triggered by carbachol at its EC20; B-score at 10 µM;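 active = B-score, a plate-corrected calcium signal, over three deviations above library mean, with baseline fluorescence within five deviations of library mean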;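 also: RGS4 expression induced by doxycycline in cells with stable M3 receptor; B-score is computed from the integrated fluorescence ratio over baseline after carbachol; higher B-score means a larger calcium signal and so more RGS4 inhibition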
Target sequence (P49798 whole entry, looked up): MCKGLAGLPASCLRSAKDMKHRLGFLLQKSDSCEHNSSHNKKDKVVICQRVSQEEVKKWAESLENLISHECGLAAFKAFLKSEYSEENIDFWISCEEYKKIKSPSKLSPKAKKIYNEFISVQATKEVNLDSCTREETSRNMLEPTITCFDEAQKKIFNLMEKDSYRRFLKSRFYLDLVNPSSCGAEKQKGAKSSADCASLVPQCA
RGS4 act: RGS4 potentiation or activation; HEK293 M3R/inducible RGS4, carbachol calcium flux Fluo4; hits give low values; B-score at 10 µM; actives 0.92% (n = 310,000);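 active = B-score of the integrated calcium signal more than 4 SD below the library mean, with starting fluorescence not abnormally high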;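 also: negative B-score means reduced calcium response which marks RGS4 activation or potentiation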
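System: HEK293 FlpIn-TREx cells, stable M3R, doxycycline-inducible RGS4. Timing: overnight RGS4 induction, 30 min dye load 37 °C, 20 min compound RT. Also added: carbachol, ECmax concentration. Measured by: Fluo4 fluorescence kinetic imaging of calcium. Evaluation: integrated calcium ratio converted to B score.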
Active calls of the source: *. Only some compounds are listed: those with a hit (about 3.5% of all), similar ones and a draw of the others.

Screening CCCC(C(=O)NCc1ccco1)N(C(=O)CNS(=O)(=O)c1ccc(Cl)cc1)C1CCCC1 (configuration not stated) returned MrgX1 antag -6.7*, MrgX1 ag inactive, MrgX1 allo act inactive, RGS4 block inactive and RGS4 act inactive.
Cc1nc2nc(-c3cccs3)cn2nc1C was read as MrgX1 antag inactive, MrgX1 ag inactive, MrgX1 allo act inactive, RGS4 block inactive and RGS4 act -7*.
`N#CC1=C(N)Oc2cc3ccccc3cc2C1c1cccnc1` (configuration not stated) gave MrgX1 antag inactive, MrgX1 ag inactive, MrgX1 allo act inactive, RGS4 block inactive and RGS4 act inactive.
`CC(C)OC(=O)c1cc2c(ccn2C)n1CC(=O)N(Cc1ccccc1)c1ccc(F)cc1` gave MrgX1 antag inactive, MrgX1 ag inactive, MrgX1 allo act inactive, RGS4 block inactive and RGS4 act inactive.
Screening O=C(Nc1nnc(-c2ccc(F)cc2)o1)c1ccc(S(=O)(=O)N2CCOCC2)cc1 returned MrgX1 antag inactive, MrgX1 ag inactive, MrgX1 allo act inactive, RGS4 block inactive and RGS4 act inactive.
For CC(=O)C1=C(O)C(=O)N(c2nccs2)C1c1ccccc1 (configuration not stated) the results were MrgX1 antag inactive, MrgX1 ag inactive, MrgX1 allo act inactive, RGS4 block inactive and RGS4 act inactive.
CCOc1cc(/C=C2/C(=N)N3C(=NC2=O)SN=C3S(C)(=O)=O)ccc1OS(=O)(=O)c1ccccc1 was read as MrgX1 antag inactive, MrgX1 ag inactive, MrgX1 allo act 27*, RGS4 block inactive and RGS4 act inactive.
For O=C(CC(Nc1ccc(F)cc1)C(=O)O)c1ccccc1 (configuration not stated) the results were MrgX1 antag inactive, MrgX1 ag inactive, MrgX1 allo act inactive, RGS4 block inactive and RGS4 act inactive.
COC(C(=O)Nc1ccnn1C1CCN(Cc2ccc(CO)o2)CC1)c1ccccc1 (configuration not stated) was read as MrgX1 antag inactive, MrgX1 ag inactive, MrgX1 allo act inactive, RGS4 block inactive and RGS4 act inactive.
Screening Cc1ccccc1-n1c(=O)c2c(n3cnnc13)-c1ccccc1CC21CCCCC1 returned MrgX1 antag inactive, MrgX1 ag inactive, MrgX1 allo act inactive, RGS4 block inactive and RGS4 act inactive.
O=[N+]([O-])c1ccc(N/N=C/c2ccccc2O)cc1 was read as MrgX1 antag -4.9*, MrgX1 ag inactive, MrgX1 allo act inactive, RGS4 block inactive and RGS4 act inactive.
For CN(C)c1ccc(/C=C/c2cc[n+](C)cc2)cc1 the results were MrgX1 antag inactive, MrgX1 ag 37*, MrgX1 allo act inactive, RGS4 block inactive and RGS4 act inactive.
CCOc1ccc(Br)cc1/C(C)=N\NC1=NCCN1 was read as MrgX1 antag inactive, MrgX1 ag inactive, MrgX1 allo act inactive, RGS4 block inactive and RGS4 act -7*.
`COC(=O)c1cc(Sc2cccc(Cl)c2Cl)ccn1` gave MrgX1 antag inactive, MrgX1 ag inactive, MrgX1 allo act inactive, RGS4 block inactive and RGS4 act inactive.
O=c1cc(-c2ccc(O)c(O)c2)oc2cc(O)cc(O)c12 was read as MrgX1 antag inactive, MrgX1 ag inactive, MrgX1 allo act inactive, RGS4 block inactive and RGS4 act inactive.
COC(=O)CCCCCCCCCCN1CCCCC1 was read as MrgX1 antag inactive, MrgX1 ag inactive, MrgX1 allo act inactive, RGS4 block inactive and RGS4 act -9.2*.
Screening C[C@@H]1O[C@@H](OC2C(O)C(OCCc3ccc(O)c(O)c3)OC(CO)C2OC(=O)/C=C/c2ccc(O)c(O)c2)[C@H](O)[C@H](O)[C@H]1O (some centres not stated) returned MrgX1 antag -5.1*, MrgX1 ag inactive, MrgX1 allo act inactive, RGS4 block inactive and RGS4 act inactive.
`COc1cccc(O)c1CN1CCCC(C(=O)c2cccc(C(F)(F)F)c2)C1` (configuration not stated) gave MrgX1 antag inactive, MrgX1 ag inactive, MrgX1 allo act inactive, RGS4 block inactive and RGS4 act -7.5*.
`O=C(CN1C(=O)NC2(CCc3ccccc32)C1=O)c1ccc(F)c(F)c1` (configuration not stated) gave MrgX1 antag inactive, MrgX1 ag inactive, MrgX1 allo act inactive, RGS4 block inactive and RGS4 act inactive.
CCN1CCN(Cc2c3ccccc3cc3ccccc23)CC1 was read as MrgX1 antag inactive, MrgX1 ag inactive, MrgX1 allo act inactive, RGS4 block inactive and RGS4 act inactive.

Bioassay records from PubChem.
